Test [1] has as its target T1, human FPR1 (Homo sapiens, UniProt P21462).
T1 sequence (P21462 1-350): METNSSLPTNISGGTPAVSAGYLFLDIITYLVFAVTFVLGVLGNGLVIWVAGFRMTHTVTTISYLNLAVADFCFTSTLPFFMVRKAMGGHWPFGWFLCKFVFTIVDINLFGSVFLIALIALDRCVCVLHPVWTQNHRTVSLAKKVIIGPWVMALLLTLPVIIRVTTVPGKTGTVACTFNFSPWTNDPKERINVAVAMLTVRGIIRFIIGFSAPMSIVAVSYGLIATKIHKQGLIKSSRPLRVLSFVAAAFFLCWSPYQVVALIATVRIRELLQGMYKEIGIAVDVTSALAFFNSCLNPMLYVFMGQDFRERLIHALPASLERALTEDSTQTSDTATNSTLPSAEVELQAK
The experiment in a line: Desensitization: inhibition of fMLF-induced Ca2+ mobilization in FPR1-HL60 cells. The format is cell-based. An outline of the steps: (§1)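 Fluo-4-loaded transfected HL-60 cells in HBSS⁺ were pretreated with DMSO vehicle or graded test compound concentrations while Ca²⁺ flux was monitored. The same wells were then challenged with 5 nM fMLF (FPR1 cells) or 5 nM WKYMVM (FPR2 cells). The second Ca²⁺ response (ex 485/em 538 nm, every 5 s for 240 s, room temperature) was taken as the measure of desensitization. Each compound was run in triplicate, with dose-response curves fitted by nonlinear regression.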

The nature of test [2]: ROS scavenging in cell-free non-enzymatic O2·−-generating system. The settings on record: concentrations up to 20 μM; data not shown. An outline of the steps: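 Superoxide generated non-enzymatically from phenazine methosulfate plus NADH in 0.05 M phosphate buffer, pH 7.5, with or without test compound. Detection by NBT reduction to monoformazan, followed at 560 nm and 25 °C on a plate spectrophotometer. The rate of absorbance change was taken as the read-out.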

Test [3] addresses T2, human FPR2 (Homo sapiens, UniProt P25090).
T2 sequence (P25090 1-351): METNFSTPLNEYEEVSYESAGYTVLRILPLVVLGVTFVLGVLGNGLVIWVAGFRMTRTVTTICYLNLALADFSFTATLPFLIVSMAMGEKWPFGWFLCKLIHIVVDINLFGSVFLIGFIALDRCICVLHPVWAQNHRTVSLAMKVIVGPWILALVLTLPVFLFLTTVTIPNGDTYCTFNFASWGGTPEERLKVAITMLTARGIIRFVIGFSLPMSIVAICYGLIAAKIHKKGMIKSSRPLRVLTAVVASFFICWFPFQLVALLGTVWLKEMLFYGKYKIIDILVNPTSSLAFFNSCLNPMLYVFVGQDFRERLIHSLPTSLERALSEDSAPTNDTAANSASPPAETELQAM
The experiment in a line: Ca2+ mobilization. The format is cell-based. The settings on record: for Ca+2 mobilization FPR2-HL60 efficacy: normalized to 5 nM WKYMVM = 100%. An outline of the steps:
(§2)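 FPR1- or FPR2-stably transfected HL-60 cells were kept in RPMI 1640 with 10% FCS and G418. Cells were loaded with Fluo-4 AM (1.25 µg/mL final) for 30 min at 37 °C in the dark, then put in HBSS with Ca²⁺/Mg²⁺ at 2×10⁵ cells/well. After test compound addition, fluorescence (ex 485/em 538 nm) was read every 5 s for 240 s at room temperature. Peak change over baseline was normalized to 5 nM fMLF (FPR1) or 5 nM WKYMVM (FPR2). Runs were in triplicate, with EC50 from nonlinear regression of 5–6 points.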

For test [4], the system named is mouse microglial N9 cells. Nature of the test: ROS production in LPS-stimulated N9 cells. The settings on record: for reduction in cellular ROS level (dose dependence): N9 cells stimulated with LPS, 0.1 and 1 μM; for reduction in ROS production: N9 cells, 24 h co-incubation with LPS, compound 0.1 μM, p<0.05. The format is cell-based. The gist of the method: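 N9 microglia seeded at 25,000 cells/well; after 3–4 h, LPS 300 ng/mL added alone or with test compound (0.1 or 1 μM), then 24 h at 37 °C. H2DCF-DA (10 μM final) added for 30 min, wells washed 3× in ice-cold PBS, read in saline at ex 480/em 520 nm. Increase over basal fluorescence; mean ± standard error, ≥3 biological replicates; one-way ANOVA with paired two-tailed t-tests, p<0.05.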

The target in test [5] is T2, human FPR2. The format is cell-based. The settings on record: for Ca+2 mobilization FPR2-HL60 max. inhibition: desensitization, pretreatment, then WKYMVM 5 nM. An outline of the steps:
as §1

In test [6] the target is T1, human FPR1. The experiment in a line: Ca2+ mobilization. The format is cell-based. The settings on record: for Ca+2 mobilization FPR1-HL60 efficacy: normalized to 5 nM fMLF = 100%. An outline of the steps: as §2
A further test relates to N9 cells. Nature of the test: MTT cytotoxicity assay in N9 cells. The format is cell-based. The settings on record: Mus musculus, N9, 24 h, read-out: MTT EC50. The gist of the method:
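Murine N9 microglia were grown in IMDM with 5% FBS and 2 mM glutamine at 37 °C in 5% CO₂, and seeded at 20,000 cells/well. Next day, test compound was added at 5–6 concentrations (10⁻⁸–10⁻⁴ M) in triplicate, with a DMSO vehicle control. After 24 h, MTT (0.5 mg/mL) was added for 3–4 h at 37 °C. Formazan was dissolved in DMSO/EtOH 1:1 and read at 570 and 630 nm. EC50 came from a nonlinear fit of percent absorbance change against log concentration.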
A general note: Tetrazolium dyes change colour on reduction, which living cells bring about.

The test system of test [7] is FPR2. The settings on record: FPR2 agonist WKYMVm; cited from earlier work.
Test [8] relates to FPR2. The settings on record: cited from earlier work.
A further test has as its system ear edema. The settings on record: cited from earlier work.
For test [9], the target named is FPR2. The settings on record: read-out: Ki value at FPR2; cited from earlier work.
Test [10] relates to FPR2. The settings on record: read-out: FPR2 desensitization IC50; cited from earlier work.

Turning to `O=C(Nc1ccc(Br)cc1)N[C@H](Cc1ccc(O)cc1)C(=O)NC1CCCCNC1=O` (stereo partly drawn) [(2R)-46, (2R)-2-[3-(4-Bromophenyl)ureido]-3-(4-hydroxyphenyl)-N-(2-oxoazepan-3-yl)propanamide], the “FPR1 desensitization / inhibition of fMLF-induced Ca2+ mobilization, in words” value on human FPR1 [1] (FPR1-HL60 cells, fMLF) is “able to induce FPR1 desensitization”. For the same compound, the “Ca+2 mobilization FPR1-HL60 max. inhibition” value at human FPR1 [1] (desensitization, pretreatment, then fMLF 5 nM) is recorded as 85%. Further, the “direct ROS scavenging activity” value in test [2] was “none of the tested compounds demonstrated ROS scavenging activity”. Also, at human FPR2 [3], the EC50 (usually the concentration giving half of the maximal effect) was determined as 350 ± 120 nM and the “Ca+2 mobilization FPR2-HL60 efficacy” value came to 140%. In test [4], the “reduction in cellular ROS level (dose dependence)” value is reported as “dose-dependent reduction in cellular ROS level” and the “reduction in ROS production” value was “statistically significant reduction in ROS production”. Further, the “FPR2 desensitization / block of agonist-induced Ca2+ mobilization, in words” value at human FPR2 [5] (FPR2-HL60 cells, WKYMVM) was “able to induce desensitization”. Besides, the “Ca+2 mobilization FPR2-HL60 max. inhibition” value on human FPR2 [5] was 100%. Further, at human FPR1 [6], the concentration giving a half-maximal response (EC50) stood at 820 ± 370 nM and the “Ca+2 mobilization FPR1-HL60 efficacy” value turned out to be 110%. Besides, the EC50 with N9 cells is greater than 100000 nM.
Regarding `N#Cc1ccc(C[C@@H](NC(=O)Nc2ccc(O)cc2)C(=O)NCC2(c3ccccc3)CC2)cc1` [(R)-24, (R)-3-(4-Cyanophenyl)-2-[3-(4-hydroxyphenyl)ureido]-N-[(1-phenylcyclopropyl)methyl]propanamide], the EC50 with N9 cells is greater than 100000 nM.
As for `COc1ccc(NC(=O)N[C@H](Cc2ccc(O)cc2)C(=O)NCC2(c3ccccc3)CC2)cc1` [(R)-25, (R)-3-(4-Hydroxyphenyl)-2-[3-(4-methoxyphenyl)ureido]-N-[(1-phenylcyclopropyl)methyl]propanamide], the “direct ROS scavenging activity” value in test [2] is reported as “none of the tested compounds demonstrated ROS scavenging activity”. Further, on human FPR2 [3], the “Ca+2 mobilization FPR2-HL60 efficacy” value is recorded as 90%. For the same compound, in [4], the “reduction in cellular ROS level (dose dependence)” value is recorded as “dose-dependent reduction in cellular ROS level” and the “reduction in ROS production” value was “statistically significant reduction in ROS production”. Moreover, the “Ca+2 mobilization FPR2-HL60 max. inhibition” value at human FPR2 [5] came to 75%. Also, on human FPR1 [6], the “Ca+2 mobilization FPR1-HL60 efficacy” value was determined as 55%. Besides, in the test with N9 cells, the EC50 was greater than 100000 nM.
As to `CCCCOc1ccc(C(=O)NN2C(=O)c3ccccc3NC2c2ccc(O)cc2)cc1` (stereo not drawn) [Compound 6, Quin C7], the “inhibition of chemotaxis induced by WKYMVm” value in the test with FPR2 [7] was “inhibited”. For the same compound, the “inhibition of Ca2+ flux induced by WKYMVm” value in the test on FPR2 [8] (FPR2 agonist WKYMVm) is given as “inhibited”. Moreover, the “activation of Ca2+ flux” value in the test with FPR2 [8] (FPR2 transfected cells) is “did not activate Ca^2+ flux”. For the same compound, the “arachidonic acid-induced ear edema” value in the test with ear edema is on record as “inhibited arachidonic acid-induced ear edema”. For the same compound, the Ki (commonly the dissociation constant of the complex between target and ligand, obtained from inhibition or displacement) on FPR2 [9] was 6700 nM.
For `CCCCOc1ccc(C(=O)NN2C(=O)c3ccccc3NC2c2ccc(OC)cc2)cc1` (stereo not drawn) [Quin C1, reference compound], the “reduction in ROS production” value in [4] is on record as “statistically significant reduction in ROS production”. Also, the IC50 (usually the point on the concentration scale where inhibition reaches its midpoint) with FPR2 [10] was 40 nM.

The values are drawn from article PMC5909973 (ChemMedChem, 2017).
